The structures appear in SMILES notation. “Also recorded” adds a separate entry of the source.

As usually defined, the IC50 is the concentration that gives 50% inhibition.

One series has as its system malignant T-cell lines. To be noted: cited from earlier work.
The next series relates to K562. The series is described as follows: MTS cytotoxicity assay, 72 h, K562. Type of series: cell-based, human. To be noted: Homo sapiens, K562, 72 h, read-out: IC50 K562. The method, boiled down:
(§1)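 Human lines were kept at 37 °C, 5% CO2 in recommended medium plus 10% FCS, penicillin–streptomycin, 2 mM glutamine, 1 mM bicarbonate, 1 mM pyruvate and 20 mM HEPES, and were mycoplasma-tested biweekly. Cells were exposed to test compound for 72 h on a robotic screening platform, then read by MTS. DMSO-treated cells were the negative control. IC50 came from dose–response curves, mean of ≥6 replicates.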
(Tetrazolium assays rely on reduction of a dye to a coloured formazan, in cell work by metabolically active cells.)

For series [1], the system named is panel of human cell lines. Nature of the series: MTS cytotoxicity assay, statements over groups of cell lines of the panel. The format is cell-based. To be noted: stated together in the text. In a few lines:
as §1

Assay in series [2]: as above
The format is cell-based, human. To be noted: human, BJ and MRC-5 non-cancerous fibroblast cell lines. In a few lines:
as §1

The next series relates to MRC-5. Nature of the series: MTS cytotoxicity assay, 72 h, MRC-5 fibroblasts. Type of series: cell-based, human. As to conditions: Homo sapiens, MRC5, 72 h, read-out: IC50 MRC-5. The method, boiled down:
as §1

A further series relates to p-ERK1/2 (Thr202/Tyr204). Nature of the series: Western blot of ERK1/2 phosphorylation in PHA-stimulated Jurkat cells. Type of series: cell-based, human. In a few lines: (§2)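 Jurkat cells at 0.5 × 10^6 per mL were stimulated with PHA 5 µg per mL in RPMI/10% FCS for 15 min, then given test compound at 10, 2.25 or 0.62 µM for 24 h. Controls were 0.1% DMSO and unstimulated cells. RIPA lysates (30 µg) were run on 10% SDS-PAGE and probed for p-ITK/BTK (Tyr551/Tyr511), ITK, p-ERK1/2 (Thr202/Tyr204), ERK1/2 and GAPDH using fluorescent secondaries. Phospho/total ratios were normalised to GAPDH.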

The target in a further series is T1, Recombinant ITK (Homo sapiens, UniProt Q08881).
T1 sequence (Q08881 1-620): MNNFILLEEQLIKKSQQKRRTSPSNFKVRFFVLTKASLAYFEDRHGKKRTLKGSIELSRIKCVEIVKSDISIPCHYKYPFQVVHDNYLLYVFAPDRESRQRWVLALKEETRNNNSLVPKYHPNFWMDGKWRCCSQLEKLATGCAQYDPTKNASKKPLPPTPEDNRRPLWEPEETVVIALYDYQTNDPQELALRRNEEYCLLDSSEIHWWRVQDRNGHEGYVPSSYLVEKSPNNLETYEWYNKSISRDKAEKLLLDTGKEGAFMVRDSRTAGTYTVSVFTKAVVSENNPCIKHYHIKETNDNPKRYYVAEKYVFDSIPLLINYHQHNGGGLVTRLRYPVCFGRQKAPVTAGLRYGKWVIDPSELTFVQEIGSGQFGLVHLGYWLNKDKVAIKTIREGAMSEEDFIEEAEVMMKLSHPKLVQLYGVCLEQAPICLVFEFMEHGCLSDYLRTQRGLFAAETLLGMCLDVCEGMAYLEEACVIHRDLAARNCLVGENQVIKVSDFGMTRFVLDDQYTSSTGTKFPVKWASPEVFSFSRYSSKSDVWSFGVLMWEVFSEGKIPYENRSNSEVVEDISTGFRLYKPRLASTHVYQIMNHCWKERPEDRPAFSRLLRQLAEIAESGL
The series is described as follows: In vitro biochemical kinase assay.

The target in a further series is Recombinant BTK (Homo sapiens, UniProt Q06187). The series is described as follows: In vitro biochemical kinase assay. To be noted: ADP-Glo; 0–10 µM range.
Chain of Recombinant BTK (Q06187 whole entry): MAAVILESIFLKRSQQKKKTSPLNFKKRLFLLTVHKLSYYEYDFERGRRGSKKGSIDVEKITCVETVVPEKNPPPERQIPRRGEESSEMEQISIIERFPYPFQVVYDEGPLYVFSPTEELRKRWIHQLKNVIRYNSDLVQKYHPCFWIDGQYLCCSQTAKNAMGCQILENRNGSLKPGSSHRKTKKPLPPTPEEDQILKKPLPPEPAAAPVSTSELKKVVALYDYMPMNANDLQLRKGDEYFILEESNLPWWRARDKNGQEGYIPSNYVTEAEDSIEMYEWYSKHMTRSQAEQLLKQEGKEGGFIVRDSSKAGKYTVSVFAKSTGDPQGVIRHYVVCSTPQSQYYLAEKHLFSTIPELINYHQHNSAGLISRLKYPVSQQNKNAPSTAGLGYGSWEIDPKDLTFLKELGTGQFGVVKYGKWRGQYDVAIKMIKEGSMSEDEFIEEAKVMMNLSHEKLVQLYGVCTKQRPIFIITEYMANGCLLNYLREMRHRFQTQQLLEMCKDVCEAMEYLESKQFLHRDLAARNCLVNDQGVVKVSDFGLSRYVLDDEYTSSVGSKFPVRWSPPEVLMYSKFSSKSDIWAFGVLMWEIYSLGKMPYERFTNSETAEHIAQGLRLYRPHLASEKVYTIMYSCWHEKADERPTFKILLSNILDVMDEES
The subject of another series is BJ. The series is described as follows: MTS cytotoxicity assay, 72 h, BJ fibroblasts. The format is cell-based, human. As to conditions: Homo sapiens, BJ, read-out: IC50 BJ. In a few lines: as §1
In the next series the test system is A549. Nature of the series: MTS cytotoxicity assay, 72 h, A549. The format is cell-based, human. To be noted: Homo sapiens, A549, 72 h, read-out: IC50 A549. The method, boiled down:
as §1

In the next series the test system is Jurkat. The series is described as follows: MTS cytotoxicity assay, 72 h, Jurkat. The format is cell-based, human. As to conditions: Homo sapiens, Jurkat, read-out: IC50 Jurkat. The method, boiled down:
as §1

The next series concerns U2OS. Nature of the series: MTS cytotoxicity assay, 72 h, U2OS. Type of series: cell-based, human. As to conditions: Homo sapiens, U2OS, read-out: IC50 U2OS. The method, boiled down: as §1
The test system of another series is CCRF-CEM. Nature of the series: MTS cytotoxicity assay, 72 h, CCRF-CEM. The format is cell-based, human. To be noted: Homo sapiens, CCRF-CEM, read-out: IC50 CCRF-CEM. The method, boiled down: as §1
The subject of another series is HCT116-p53. Nature of the series: MTS cytotoxicity assay, 72 h, HCT116-p53. To be noted: Homo sapiens, read-out: IC50 HCT116-p53. Type of series: cell-based, human. The method, boiled down:
as §1

The next series relates to RAMOS. Nature of the series: MTS cytotoxicity assay, 72 h, RAMOS. The format is cell-based, human. As to conditions: Homo sapiens, Ramos, read-out: IC50 RAMOS. In a few lines:
as §1

In another series the test system is HCT116. Nature of the series: MTS cytotoxicity assay, 72 h, HCT116. Type of series: cell-based, human. To be noted: Homo sapiens, HCT-116, 72 h, read-out: IC50 HCT116. The method, boiled down: as §1
The next series has as its system p-ITK (Tyr551/Tyr511). Nature of the series: Western blot of ITK phosphorylation in PHA-stimulated Jurkat cells. Type of series: cell-based, human. In a few lines: as §2
For orientation: A western blot detects proteins with antibodies after separation by electrophoresis.

As for `COc1cc(C)c(Sc2cnc(NC(=O)c3ccc(CNC(C)C(C)(C)C)cc3)s2)cc1C(=O)N1CCN(C(C)=O)CC1` (stereo not drawn) [BMS-509744], the “effect in malignant T-cell lines” value in the series with malignant T-cell lines was “induced pro-apoptotic signaling and G2/M cell cycle arrest”.
Consider `O=C(Nc1ccccc1)C1CN(c2cc(-c3cccc(F)c3)n[nH]c2=O)C1` [Compound 9, 1-(6-(3-fluorophenyl)-3-oxo-2,3-dihydropyridazin-4-yl)-N-phenylazetidine-3-carboxamide], for which the IC50 in the series on K562 is more than 50 µM; in the series on MRC-5 it was 43.2 µM; at Recombinant ITK it was 0.87 µM; in the series with BJ it was more than 50 µM; in the series on A549, more than 50 µM; in the series on Jurkat, 37.6 µM. For the same compound, the IC50 with U2OS was more than 50 µM; in the series with CCRF-CEM, 19.5 µM; in the series with HCT116-p53, more than 50 µM; with RAMOS it was 9.58 µM; in the series on HCT116, more than 50 µM. Further, the “IC50 / cytotoxicity in non-ITK/BTK (ITK-null) cancer lines” value in series [1] (A549, HCT116, HCT116-p53, U2OS) was “inactive”. Moreover, the “IC50 / cytotoxicity in fibroblast cells” value in series [1] (non-cancerous fibroblasts (BJ, MRC-5)) is “inactive”. Moreover, the IC50 at 72 h in [2] is more than 50 µM. For the same compound, the “p-ERK1/2 (Thr202/Tyr204) level” value with p-ERK1/2 (Thr202/Tyr204) (PHA-stimulated Jurkat cells, 10 µM (highest concentration), 24 h) is “reduced phosphorylation; also recorded: significant decrease”. The “p-ERK/ERK ratio (densitometry)” value in the series with p-ERK1/2 (Thr202/Tyr204) (highest tested concentration, normalized to GAPDH) is on record as “significant decrease”. The “BTK inhibition (in words)” value at Recombinant BTK was “no measurable BTK inhibition; also recorded: no BTK inhibitory effect was observed; also recorded: absence of BTK activity”. Also, in the series on p-ITK (Tyr551/Tyr511) (PHA-stimulated Jurkat cells, 10 µM, 24 h), the “total ITK level” value was “modest reduction”. Further, in the series with p-ITK (Tyr551/Tyr511) (PHA-stimulated Jurkat cells, 10, 2.25, 0.62 µM for 24 h), the “p-ITK (Tyr551/Tyr511) level” value was “reduced phosphorylation; also recorded: concentration-dependent decrease; also recorded: concentration-dependent significant reduction”. Further, the “p-ITK/ITK ratio (densitometry)” value in the series on p-ITK (Tyr551/Tyr511) (all concentrations tested, normalized to GAPDH) is “significant reduction”.

These data come from article PMC12679438 (RSC Advances, 2025).
